A selection: hits, their analogues and other compounds. The true share with any hit is near 1.9%.
Cneo AK release: Cryptococcus neoformans cell lysis inducers, primary screen, AK release luminescence, single concentration; C. neoformans lysis, adenylate kinase release luminescence, 4 h; normalised: neutral wells 0, clomiphene wells 100; lysis activity, % at 15 µM; 360,000 compounds, 0.2% hits;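 active = mean lysis activity across replicates of at least 80%, whatever share of replicates individually reach that level; inactive = mean lysis activity below 80%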
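Material – Cryptococcus neoformans yeast cells · Quantity – 5 × 10^6 yeast cells/mL · Buffer or medium – YPD medium · Compound – single dose · Timing – 4 h static compound exposure, 37 °C, read 1 h post-reagent · Signal – adenylate kinase release luminescence · Read-out basis – lysis from increased AK signal · Benchmarks – Clomiphene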
PglD inh: C. jejuni PglD acetyltransferase inhibitors, primary screen, biochemical, DTNB colorimetric, single point. purified PglD enzyme, DTNB colorimetric CoA detection. inhibition, % at 12.5 µM. 360,000 compounds, 0.098% hits; in the data active = inhibition above about 16%, passing the limit was not always enough
RAD54 branch: inhibitors of human RAD54 branch migration, primary screen, biochemical, fluorescence, single point. DNA repair and recombination protein RAD54-like (Homo sapiens), Q92698. RAD54 Holliday junction branch migration, FAM/BHQ fluorescence. inhibition, % at 10.4 µM. 360,000 compounds, 0.14% hits;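 active = mean normalized replicate activity at least 40 and at least half of replicates scoring 40 or more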;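 note: 0% = median of neutral control wells and 100% = median of positive control wells; inhibitors cause a drop in the FAM fluorescence signal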
Target sequence (Q92698 whole entry, looked up): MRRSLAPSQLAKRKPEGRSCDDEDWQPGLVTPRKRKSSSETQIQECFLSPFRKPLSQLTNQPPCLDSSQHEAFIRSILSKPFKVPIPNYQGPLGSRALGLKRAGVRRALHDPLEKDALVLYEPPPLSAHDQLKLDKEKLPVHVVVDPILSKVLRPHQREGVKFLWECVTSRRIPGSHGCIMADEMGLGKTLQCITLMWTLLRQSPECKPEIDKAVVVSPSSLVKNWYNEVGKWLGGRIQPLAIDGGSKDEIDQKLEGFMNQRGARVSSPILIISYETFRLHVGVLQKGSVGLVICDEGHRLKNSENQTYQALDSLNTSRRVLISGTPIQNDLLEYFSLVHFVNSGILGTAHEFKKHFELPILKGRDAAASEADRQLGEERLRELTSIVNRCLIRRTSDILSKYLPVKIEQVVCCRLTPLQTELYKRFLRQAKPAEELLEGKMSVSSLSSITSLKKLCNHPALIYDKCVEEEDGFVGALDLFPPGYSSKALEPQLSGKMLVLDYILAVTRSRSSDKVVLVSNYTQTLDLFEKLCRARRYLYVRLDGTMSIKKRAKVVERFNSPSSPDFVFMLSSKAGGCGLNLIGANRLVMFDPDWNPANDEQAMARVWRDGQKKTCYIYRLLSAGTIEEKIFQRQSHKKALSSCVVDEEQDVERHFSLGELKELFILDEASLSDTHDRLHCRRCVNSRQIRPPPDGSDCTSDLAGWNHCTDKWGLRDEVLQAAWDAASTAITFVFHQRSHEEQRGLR
RAD52 anneal inh: RAD52 DNA annealing inhibitors, primary screen, biochemical, FRET, single point, set 2; AID 651710, 2012; DNA repair protein RAD52 homolog (Homo sapiens), P43351; recombinant RAD52 DNA annealing, FRET fluorescence; 360,000 compounds, 0.46% hits; inhibition, % at 18.7 µM;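 active = every replicate showing at least 50% inhibition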
Ecoli rRNA inh: reduced GFP signal of wild-type E. coli, primary screen, bacterial rRNA inhibitor project, GFP/RFP fluorescence, OD600, single point; E. coli WT GFP vs humanized-ribosome RFP mutants, 24 h; active compounds read low; DMSO median 0, no signal -100; GFP signal change (wild-type ribosome), % (test concentration not listed); 350,000 compounds, 1.6% hits; AID 720706, 2013;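 active = significant combined selectivity score with lowered wild-type GFP, culture density cut under 30%, mutant RFP and density less affected; inactive = any of these conditions unmet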
Active calls of the source: *; / = no result shown.

SMILES	Cneo AK release	PglD inh	RAD54 branch	RAD52 anneal inh	Ecoli rRNA inh
O=[N+]([O-])c1cccnc1N1CCCCC1	0.2	-4.0	5.2	/	/
COc1ccc(CN2CC3(CN(C(=O)C4CCC4)C3)c3c(n(C)c4cc(OC)ccc34)[C@@H]2CO)cc1	/	/	/	-32.0	0.4
O=C(N[C@H]1C=C[C@@H](CC(=O)N2CCCCC2)O[C@H]1CO)c1ccc2c(c1)OCO2	-3.5	15.8*	-2.5	-8.0	0.9
CC(C)(C)[Si](C)(C)OC[C@@H]1[C@H]2c3ccccc3O[C@]1(C)NC(=S)N2C(=O)c1ccccc1	-0.4	/	/	0.6	/
CC(C)(C)c1ccc(NC(=S)NCc2cccnc2)cc1	2.5	-0.2	6.1	-9.3	-21.6*
COc1cccc(CN2CCN(C(=O)c3cc(-c4cccnc4)nc4ccc(C)cc34)CC2)c1	/	/	/	-7.5	-27.4*
Cc1cc(C(=O)Nc2nc(-c3ccccn3)cs2)ccc1[N+](=O)[O-]	/	/	/	-14.6	-29.2*
C[C@@H]1CN([C@H](C)CO)C(=O)Cc2cc(NC(=O)CCCCCC(=O)Nc3ccccc3N)ccc2O[C@H]1CN(C)S(C)(=O)=O	-1.5	-0.7	0.5	-5.1	6.6
C[C@@H]1CN([C@@H](C)CO)C(=O)c2cc(C3=CCCCC3)cnc2O[C@@H]1CN(C)S(C)(=O)=O	/	/	/	/	7.9
C#CCN([C@H](/C=C/C1CC1)[C@@H](O)Cc1ccccc1)[C@@H](Cc1ccccc1)C(=O)OC	-34.4	/	/	-7.0	/
COc1ccc(/C=N/NC(=O)c2cc(C(C)(C)C)[nH]n2)cc1COc1ccc(F)cc1F	0.8	1.5	-1.3	-11.8	-24.4*
CC(=O)Nc1ccc(/C(C)=N/NC(=O)c2ccc(COc3ccccc3Cl)o2)cc1	2.0	6.9	-9.8	-17.1	-29.9*
C[C@@H]1CN([C@H](C)CO)S(=O)(=O)c2ccc(C#C[C@@H](C)O)cc2O[C@@H]1CN(C)Cc1ccncc1	83.5*	1.5	-8.1	6.7	-1.3
C[C@H](NC(=O)C[C@@H]1CC[C@H]2[C@H](COc3ccc(NS(=O)(=O)c4ccc(Cl)cc4)cc3C(=O)N2C)O1)c1ccccc1	/	/	/	/	-3.0
CCC(=O)N1[C@H](C(=O)Nc2ccccc2)[C@@H](CO)[C@@H]2Cn3c(ccc(-c4ccncc4)c3=O)[C@@H]21	99.0*	3.0	-7.9	-1.5	1.9
O=C(NC1CCCC1)[C@@H]1N[C@@H]2c3ccc(-c4cccc(F)c4)c(=O)n3C[C@@H]2[C@H]1CO	/	/	/	-7.3	1.0
COc1ccc(S(=O)(=O)Nc2ccc3c(c2)C(=O)N([C@H](C)CO)C[C@@H](C)[C@H](CN(C)C(=O)Nc2cccc4ccccc24)OCCCC[C@@H](C)O3)cc1	1.3	-0.5	3.3	/	-1.7
Cn1c(C(C(=O)NCC2CCCO2)N(CCc2ccccc2)C(=O)Cn2nnc3ccccc32)nc2ccccc21 (configuration not stated)	-0.6	2.4	1.4	-0.3	-22.3*
CC(C)N(C(=O)Nc1ccc2nsnc2c1)C(C)C	/	/	/	-2.2	-16.4*
O=C(C[C@@H]1C=C[C@H](NC(=O)C2CC2)[C@H](CO)O1)NCc1ccccc1Cl	3.0	2.3	-3.0	8.4	-1.4
Cc1ccc(C)c(S(=O)(=O)Nc2ccc(C(=O)NCCc3ccccn3)cc2)c1	/	/	/	-13.7	-1.3
CC(=O)Nc1cccc2c1O[C@H](CN(C)C)[C@H](C)CN(C)C2=O	/	/	/	/	2.5
O=S(=O)(N[C@H]1CC[C@@H](CCn2cc(-c3ccc(F)cc3)nn2)O[C@H]1CO)c1ccccc1F	-2.2	5.5	6.7	0.7	-10.8
COc1ccc(C2=NS(=O)(=O)N(C)C(C(=O)N(C)Cc3ccccc3)=C2)cc1OC	-1.8	0.3	1.4	-11.6	-19.9*
O=c1c2ccccc2oc2ccc(C#CC3(O)CCCCC3)cc12	7.5	0.4	-8.7	-18.8	-30.4
SMILES	Cneo AK release	PglD inh	RAD54 branch	RAD52 anneal inh	Ecoli rRNA inh
CCOC(=O)CN1C(=O)S/C(=C\c2ccc(-c3ccc(C(=O)O)c(Cl)c3)o2)C1=O	-1.2	-15.1	-3.6	-36.8	-24.1*
Cc1ccccc1CSCC(=O)Nc1ccccc1F	-2.5	2.0	5.6	-20.0	-24.8*
O=C(C[C@@H]1CC[C@H](NC(=O)c2ccc3c(c2)OCO3)[C@H](CO)O1)NCc1ccc(F)cc1	79.1	7.8	4.6	4.3	-0.3
COc1ccc2c3c([nH]c2c1)[C@H](CO)N(C(=O)C1CCC1)CC31CN(C)C1	/	/	/	1.1	6.7
COc1cc(NC(=O)c2ccc(COc3ccccc3Br)o2)cc(OC)c1OC	2.5	-1.7	-0.2	/	/
COc1ccc(C(=O)Nc2ccc3oc(Cc4ccc(Cl)cc4)nc3c2)cc1OC	-1.4	-1.5	-9.7	-6.7	-14.5*
Cc1nn(Cc2ccc(C(=O)Nc3ccccc3F)cc2)c(C)c1Cl	-0.5	3.4	0.9	-7.7	-24.0*
Cn1nc(-c2ccccc2)cc1NC(=O)Nc1ccc(F)cc1	/	/	/	-5.9	-39.6*
CCN(C(=O)COC(=O)c1cc(-c2cccs2)nc2ccccc12)C1CCS(=O)(=O)C1 (configuration not stated)	/	/	/	-24.4	-22.6*
Cc1ccc2c(c1)-c1c(ssc1=S)C(C)(C)N2C(=O)CSC1=NCCS1	-5.3	-2.2	4.0	-9.0	-26.1*
O=C1c2ccccc2C(c2nnnn2Cc2ccccc2)N1CCc1ccccc1F (configuration not stated)	/	/	/	-9.8	-21.5*
COc1ccc(C(C#N)=C2C=C(Cl)C(=NO)C=C2Cl)cc1	/	/	/	-15.5	-18.6*
O=C(CN1C(=O)NC2(CCc3ccccc32)C1=O)c1ccc(Br)s1 (configuration not stated)	1.0	2.2	8.9	-13.7	-30.5*
Cn1c(=O)c2nc(-c3ccccc3)c(-c3ccccc3)nc2n(C)c1=O	/	/	/	2.3	-20.4*
O=C(NCCN1CCOCC1)c1sc2ccccc2c1Cl	/	/	/	-0.3	-15.8
O=c1c2ccccc2oc2ccc(NCCCn3ccnc3)cc12	-7.6	-1.6	-11.3	-78.8	0.7
CC(C)c1nc(C(=O)N2CCc3c([nH]c4ccccc34)C2c2ccccn2)cs1 (configuration not stated)	/	/	/	-0.1	-30.4
Cc1ccc(S(=O)(=O)Nc2ccc3c(c2)C(=O)N([C@@H](C)CO)C[C@@H](C)[C@@H](CN(C)S(=O)(=O)c2ccc(F)cc2)OCCCC[C@@H](C)O3)cc1	0.5	-1.2	-1.7	6.8	-3.5
Cc1cccc(C)c1NC(=S)N(Cc1ccccc1)Cc1cccs1	1.5	4.2	0.6	-16.3	-21.4*
C[C@H]1C=C(C(=O)N2CCN(Cc3ccc4c(c3)OCO4)CC2)O[C@@H](OCCCCO)C1	0.0	-0.4	5.6	6.7	/
Cc1ccccc1NC(=O)/C(C#N)=C\c1cc(C)n(-c2ccc(C(=O)O)cc2)c1C	/	/	/	-28.4	-22.9*
COc1ccc(N2CCN(Cc3nc(Cc4cccc(F)c4)no3)C(C)C2)cc1 (configuration not stated)	-4.1	1.1	0.5	-12.8	-23.0*
